Bioassay records: PubChem BioAssay, several laboratories
This is a sample that favours compounds with a hit; in the whole collection about 2.5% have one here.
TRPC6 inh = inhibitors of mouse TRPC6 channel; hit rate 1.1% among 310,000; Q61143; HEK293-TRPC6, membrane potential dye, ACh-evoked depolarization; hits give low values; B-score at 10 µM;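 active = B-score under library mean minus 3 SD, initial fluorescence not abnormally high, positive integrated signal ratio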;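 also: B-score derived from integrated fluorescence ratio over the kinetic read; more negative B-score means stronger inhibition of depolarization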
Target sequence (Q61143 whole entry, looked up): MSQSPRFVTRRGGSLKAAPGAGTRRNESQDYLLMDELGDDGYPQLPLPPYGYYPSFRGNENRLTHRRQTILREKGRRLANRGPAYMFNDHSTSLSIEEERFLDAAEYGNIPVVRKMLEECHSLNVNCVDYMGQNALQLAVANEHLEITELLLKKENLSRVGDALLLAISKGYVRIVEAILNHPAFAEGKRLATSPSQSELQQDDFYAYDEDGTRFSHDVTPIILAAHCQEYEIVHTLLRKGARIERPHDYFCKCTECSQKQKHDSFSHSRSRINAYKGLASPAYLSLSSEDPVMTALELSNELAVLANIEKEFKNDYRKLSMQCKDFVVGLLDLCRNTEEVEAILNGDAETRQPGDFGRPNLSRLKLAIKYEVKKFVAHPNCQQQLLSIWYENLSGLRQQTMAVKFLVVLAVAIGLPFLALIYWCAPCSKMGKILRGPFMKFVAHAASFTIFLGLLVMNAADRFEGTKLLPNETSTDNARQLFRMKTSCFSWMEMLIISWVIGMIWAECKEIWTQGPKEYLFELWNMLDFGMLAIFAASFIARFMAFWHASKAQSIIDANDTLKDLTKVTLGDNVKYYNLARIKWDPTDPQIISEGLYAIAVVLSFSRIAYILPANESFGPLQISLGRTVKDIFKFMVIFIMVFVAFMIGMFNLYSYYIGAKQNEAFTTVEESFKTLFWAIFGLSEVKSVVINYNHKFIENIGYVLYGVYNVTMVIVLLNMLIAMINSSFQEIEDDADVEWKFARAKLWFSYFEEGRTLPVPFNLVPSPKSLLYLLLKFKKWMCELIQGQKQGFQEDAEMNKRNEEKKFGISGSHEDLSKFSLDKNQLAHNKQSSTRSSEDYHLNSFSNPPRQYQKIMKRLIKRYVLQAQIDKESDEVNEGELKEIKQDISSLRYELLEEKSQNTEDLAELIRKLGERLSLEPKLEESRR
TRPC4 act = TRPC4 (mouse) channel activation; Q9QUQ5; HEK293 TRPC4beta/mu-opioid, Fluo4 calcium fluorescence; hits give high values; B-score at 10 µM; hit rate 0.49% among 310,000; AID 2237;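 active = B-score above 5 SD of library B-scores, and initial fluorescence ratio not above library mean plus 5 SD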;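 also: positive B-score marks a calcium rise read as TRPC4 activation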
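Assay system: HEK293 stable line with TRPC4beta plus mu-opioid receptor. Times: dye 45 min RT, read 110 s. Measured by: kinetic Fluo4 calcium fluorescence. Measure: B score of integrated ratio. Controls: assay buffer as low control, maximal DAMGO as high control.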
TRPC4 block = inhibitors of mouse TRPC4 channel | HEK293 TRPC4beta/mu-opioid, DAMGO-evoked Fluo4 calcium flux; hits give low values | B-score at 10 µM | hit rate 0.39% among 300,000 | AID 2247;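 active = B-score over 3 SD under the library average, no early fluorescence shift, positive overall ratio signal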
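Assay system: HEK293 cells with stable TRPC4beta plus mu-opioid receptor expression; Probe or stimulus: DAMGO in two steps, submaximal then maximal; Dosing: single-point compound dosing; Measured by: Fluo4 calcium-dye fluorescence, kinetic read; Read-out basis: B score from integrated Fluo4 fluorescence ratio.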
TRPC4 PAM = allosterically enhances the mouse TRPC4 cation channel; Q9QUQ5; hit rate 0.42% among 310,000; AID 2227; B-score at 10 µM; HEK293 TRPC4beta/mu-opioid, DAMGO EC20, Fluo-4 Ca2+ flux; hits give high values;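 active = B-score of calcium response area above 5 SD of library B-scores, with initial fluorescence ratio within 5 SD of library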
TRPC6 act = activators of mouse TRPC6 channel; HEK293-TRPC6 membrane potential dye fluorescence; hits give high values; B-score at 10 µM; hit rate 0.13% among 310,000; AID 2550;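 active = B-score of the integrated fluorescence ratio above library mean plus 3 SD, and starting fluorescence ratio within library mean plus 5 SD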;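 also: higher score means more depolarization so channel activation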
Pemphigus Ab inh = human desmoglein-3 autoantibody binding inhibition; DSG3-coupled beads, scFv-anti-DSG3-GFP binding, flow cytometry; hits give low values; AID 588358; binding (percent of control), % at 10 µM; P32926; hit rate 0.48% among 310,000;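 active = binding more than 3 SD below its plate's average and above zero; inconclusive = below that plate limit but binding exactly zero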;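 also: hits lower antibody fragment binding to DSG3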
Of the large screens only hits and unclear results are named; the others gave an inactive call.

O=C(Cn1c(C(F)(F)F)nc2ccccc21)N/N=C/c1ccco1	none
Cc1nn2c(NCCN3CCOCC3)c3c(nc2c1-c1ccccc1)CCCC3	none
CC1(C)Cc2ccccc2C(/C(=N\Nc2cccc(Cl)c2)C(N)=O)=N1	Pemphigus Ab inh 68
Cc1ccccc1NC(=S)NCc1cccn1C	none
COc1ccccc1C(=O)Nc1ccc2c(c1)CCCN2C(=O)c1cccs1	TRPC4 block -6
CCOc1ccccc1NS(=O)(=O)c1ccc2[nH]c(=O)[nH]c2c1	TRPC4 PAM 13
COc1ccc(C(=O)N(CC2CCCO2)C(C(=O)NCCC(C)C)c2ccc(C)cc2)cc1OC (configuration not stated)	Pemphigus Ab inh 87.0
Nc1sc(-c2ccccc2)n[n+]1Cc1cccc2cccnc12	TRPC4 act 58
NC(=O)c1ccsc1NC(=O)COC(=O)c1cnccn1	Pemphigus Ab inh 80 (no result: TRPC6 inh, TRPC4 act, TRPC4 block, TRPC4 PAM, TRPC6 act)
CCOc1ccccc1N1CCN(S(=O)(=O)c2ccc(F)c(F)c2)CC1	none
CCNC(=S)N/N=C/c1cc(C)n(-c2ccc(Cl)cc2)c1C	TRPC4 PAM 22
CCC(C)NS(=O)(=O)c1ccc(NC(=O)C2CCN(C(=O)c3ccco3)CC2)cc1 (configuration not stated)	none
O=C(N/N=C/c1cccnc1)c1ccccc1OCc1ccc(Cl)cc1	TRPC4 act 100, TRPC4 block -6 (no result: Pemphigus Ab inh)
COc1cc(C(=O)NCCC(=O)NCc2cccs2)cc(OC)c1OC	none (no result: TRPC6 inh, TRPC4 act, TRPC4 block, TRPC4 PAM, TRPC6 act)
O=C(NCCCc1ccccc1)c1cc(COc2ccc(F)cc2Cl)on1	Pemphigus Ab inh 35
NC(=O)c1ccccc1N/C=C/C(=O)c1ccco1	none
COc1cccc(CNC(=O)CCS(=O)(=O)Cc2ccc(C)cc2)c1	none
COc1ccc(CC(=O)Nc2cccc(-c3csc(C)n3)c2)cc1	Pemphigus Ab inh -20
Cc1cc(NC(=O)C(C)SCC(=O)N(Cc2ccccc2)c2ccccc2)no1 (configuration not stated)	TRPC4 block -7
COc1ccc(Br)cc1CN1CCC(N2CCCC2)CC1	TRPC4 PAM 17
Cc1nn(-c2ccccc2)c2[nH]c(=O)c(CNc3ccc(N4CCOCC4)cc3)cc12	Pemphigus Ab inh 76
O=C(Nc1ccc(NC(=O)N2CCN(c3ccccc3O)CC2)cc1)N1CCN(c2ccccc2O)CC1	Pemphigus Ab inh 54
CC(O)CSc1nc2c(c(=O)[nH]c(=O)n2C)n1Cc1ccccc1Cl (configuration not stated)	none
CCN1/C(=C/C=C/c2sc3ccccc3[n+]2CC)Sc2ccccc21	TRPC4 act 49, Pemphigus Ab inh -10
CN(C(=O)COC(=O)c1ccc(-c2ccc(O)cc2)cc1)C1CCS(=O)(=O)C1 (configuration not stated)	Pemphigus Ab inh 70
O=C(c1ccco1)N1CCN(Cc2ccccc2Br)CC1	Pemphigus Ab inh 72
COc1ccc(N(CC(=O)Nc2ccc(OC)c(Cl)c2)S(=O)(=O)c2c(C)noc2C)cc1	none
Cn1c(SCC(=O)Nc2ccccc2)nnc1-c1ccc2nonc2c1	none
N#Cc1c2n(c(=S)n(-c3ccc(OC(F)F)cc3)c1=O)CCCCC2	TRPC4 PAM 13
C1CCN(c2nc(N3CCCCC3)nc(N3CCNCC3)n2)CC1	TRPC4 PAM 22
COc1ccc(OC)c(/C=C/C(=O)N(C)CC(=O)Nc2cc(C)ccc2C)c1	none
Cc1ccc(NC(=S)N(CCCN(C)C)Cc2cc3cc4c(cc3[nH]c2=O)OCO4)c(C)c1	TRPC4 block -6
COc1ccccc1OCc1ccc(C(=O)N2CCOCC2)o1	none
CN(C)c1ccc(N=Nc2cccc(F)c2)cc1	none
CC1CN(Cc2ccco2)C(=S)NC1=O (configuration not stated)	none (no result: TRPC6 inh, TRPC4 act, TRPC4 block, TRPC4 PAM, TRPC6 act)
O=C(c1ccc2c(c1)OCO2)C1CCCN(Cc2cc(F)ccc2-n2cccn2)C1 (configuration not stated)	TRPC4 block -5
Nc1ccccc1SCc1cn2ccccc2n1	none
c1ccc(CSc2ccc(-c3ccccn3)nn2)cc1	none (no result: Pemphigus Ab inh)
Cc1ccc(C)c(S(=O)(=O)/N=C2\C=C(NS(=O)(=O)c3ccccc3)C(=O)c3ccccc32)c1	TRPC4 block -7
CN(C)CCCNc1ncnc2c1cnn2-c1ccccc1	TRPC4 PAM 25
COc1ccc(C(CNC(=O)c2cccc(NS(=O)(=O)c3ccc(C)c(F)c3)c2)N(C)C)cc1 (configuration not stated)	TRPC4 act 81
O=C(c1ccc(Cl)cc1)N1CCN(S(=O)(=O)/C=C/c2ccccc2)CC1	none (no result: TRPC6 inh, TRPC4 act, TRPC4 block, TRPC4 PAM, TRPC6 act)
COc1ccc(CC(O)CC2c3c(cc4c(c3OC)OCO4)CCN2C)cc1 (configuration not stated)	TRPC4 act 58, TRPC4 block -6
Cc1ccc(S(=O)(=O)N(CC(=O)Nc2ccc(C(N)=O)cc2)C(=O)N2CCN(C)CC2)cc1	none
C#CC[N+]1(CC#Cc2cccc3ccccc23)CCOCC1	TRPC4 PAM 37
CCCN1C(=O)/C(=C/c2ccncc2)SC1=S	none
O=C(NCc1ccco1)c1cnn2c1NC(c1ccccc1)CC2C(F)(F)F (configuration not stated)	none
C=C(C)CNC(=O)C1CCC(=O)N(CCCc2ccccc2)C1 (configuration not stated)	none
Cc1ccc(C(=O)OCC(=O)NC2CC2)cc1S(=O)(=O)N1CCOCC1	none (no result: TRPC6 inh, TRPC4 act, TRPC4 block, TRPC4 PAM, TRPC6 act)
O=C(CNS(=O)(=O)c1ccc2ccccc2c1)NCCc1ccccn1	TRPC4 act 137
CCCCC(CC)CNC(=O)CN1C(=O)NC2(CCc3ccccc32)C1=O (configuration not stated)	none (no result: Pemphigus Ab inh)
COC1=C(Nc2ccccc2)C(=O)c2ccccc2C1=O	TRPC4 PAM 13
COC(=O)[C@@]12CCCCN1[C@H](c1ccc(-c3ccc(OC)cc3)cc1)[C@@H]1C(=O)N(C)C(=O)[C@@H]12	TRPC4 PAM 13
O=C1OC(/C=C/c2ccc(Cl)cc2Cl)=NC/1=C\c1cccs1	none
COC(=O)c1sccc1NC(=S)N1CCCC(C)C1 (configuration not stated)	none
CCN(CC)CCCN(C(=O)c1cccs1)c1nc(-c2ccc(OC)cc2)cs1	none (no result: Pemphigus Ab inh)
CCc1c(-c2ccccc2)nc2nc(C)c(C)nn12	Pemphigus Ab inh 33.3
CC(=O)c1ccc(NC(=O)CSc2ccsc2[N+](=O)[O-])cc1	Pemphigus Ab inh 69
O=C(CSc1ccc(-c2ccc3c(c2)OCO3)nn1)Nc1nccs1	Pemphigus Ab inh 95
Clc1ccc(-c2ccc(C=Nc3ccc(N4CCOCC4)cc3)o2)c(Cl)c1	Pemphigus Ab inh 26.7
CC(/C=C1\SC(=S)N(C(C(=O)O)C(C)C)C1=O)=C\c1ccccc1 (configuration not stated)	TRPC4 block -6
CCC(=NOCc1ccccc1)C(=O)NNS(=O)(=O)c1ccc(C)cc1	none (no result: TRPC6 inh, TRPC4 act, TRPC4 block, TRPC4 PAM, TRPC6 act)
N#Cc1c(NCCCO)nc(-c2ccccc2)c2c1CCCC2	TRPC4 act 49
COc1ccc(-c2cc(C(F)(F)F)n3ncc(C(=O)N4CCCCC4c4cccnc4)c3n2)cc1 (configuration not stated)	none
CC(C)[C@H](NC(=O)c1ccc(Cl)cc1Cl)C(=O)NNC(=O)c1ccco1	none (no result: TRPC6 inh, TRPC4 act, TRPC4 block, TRPC4 PAM, TRPC6 act)
C[C@H]1CN([C@@H](C)CO)C(=O)c2cc(Br)cnc2O[C@H]1CN(C)C(=O)C1CC1	none (no result: TRPC6 inh, TRPC4 act, TRPC4 block, TRPC4 PAM, TRPC6 act)
